Assay results gathered from unrelated publications.
Lines come from different studies, so protocols differ.
Target: Calcium/calmodulin-dependent protein kinase type II subunit beta (CAMK2B, Homo sapiens, UniProt Q13554)

SMILES	assay	setting	measurement	result
Cn1cncc1[C@@](O)(COc1ccc(C#N)cc1-c1ccc(OC(F)(F)F)cc1)c1ccc(C#N)cc1	cell-free assay, competition with immobilised ligand	1 µM	remaining binding	90%
Cn1cc(-c2cc(F)cc(N3CCn4c(cc5c4CCCC5)C3=O)c2CO)cc(Nc2ccc(N3CCN(C4COC4)CC3)cn2)c1=O	enzyme activity, inhibitor	0.1 µM	inhibition	7%
Cc1nn(C)cc1-c1nc2c(N3CCN(Cc4ccc(Cl)cc4)CC3)c(Cl)cnc2[nH]1	binding, competition with immobilised ligand	1 µM	remaining binding	94%
COc1ncccc1-c1cnn2ccc(N3CCN(C(=O)OC(C)C)CC3)nc12	binding, competition with immobilised ligand	1 µM	remaining binding	81%
N#CC1(c2ccccn2)CCN(Cc2cc(C(=O)O)c(=O)n3ccccc23)CC1	cell-free assay, competition with immobilised ligand	1 µM	remaining binding	100%
Cn1cc(-c2cccc(N3CCc4c(sc5c4CC(C)(C)C5)C3=O)c2CO)cc(Nc2ccncn2)c1=O	enzyme activity, inhibitor	1 µM	inhibition	12%
C#Cc1n[nH]c2c(-c3cn([C@@H](C)c4ccccc4)c(=O)[nH]c3=O)cc(F)cc12	enzyme activity, inhibitor	0.1 µM	inhibition	6.5%
O=c1[nH]c2ccccc2n1C1CCN(Cc2ccc(-c3[nH]c4cc5ncnc5cc4nc3-c3ccccc3)cc2)CC1	enzyme activity	0.5 µM	remaining activity	104%
Nc1ncc(-c2nc(N3CCOCC3)nc(N3CCOCC3)n2)c(C(F)F)n1	binding, competition with immobilised ligand	10 µM	remaining binding	69%
C#Cc1n[nH]c2c(-c3cn(C(C)c4ccccn4)c(=O)[nH]c3=O)cc(F)cc12 (centres unmarked)	enzyme activity, inhibitor	1 µM	inhibition	4.3%
CC(C)(C)c1cc(C=C(C#N)C#N)cc(Br)c1O	enzyme activity, inhibitor	0.5 µM	remaining activity	99.3%
